pKi: −log10 of the molar value.
Experiments:
[1] = tested on: Rattus norvegicus; assay: Effective dose in blocking conditioned avoidance responding (CAR) in the rat when administered intraperitoneally; format: functional; conditions: ip
How it was run: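 Rats trained on a discrete-trial single-lever conditioned avoidance task, dosed ip and tested at the time of peak effect. Each dose was given to 6–12 rats. CAR reduction and loss of escape responding were recorded.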

[2] = molecular target: T1, Serotonin 1 (5-HT1) receptor (Rattus norvegicus, UniProt P28564+P30940+P19327+P28565); assay: Inhibition of [3H]5-HT radioligand binding against 5-hydroxytryptamine 1 receptor; format: protein assay
[3] = molecular target: T2, 5-hydroxytryptamine receptor 1A (Rattus norvegicus, UniProt P19327)
T2 sequence (P19327 whole entry): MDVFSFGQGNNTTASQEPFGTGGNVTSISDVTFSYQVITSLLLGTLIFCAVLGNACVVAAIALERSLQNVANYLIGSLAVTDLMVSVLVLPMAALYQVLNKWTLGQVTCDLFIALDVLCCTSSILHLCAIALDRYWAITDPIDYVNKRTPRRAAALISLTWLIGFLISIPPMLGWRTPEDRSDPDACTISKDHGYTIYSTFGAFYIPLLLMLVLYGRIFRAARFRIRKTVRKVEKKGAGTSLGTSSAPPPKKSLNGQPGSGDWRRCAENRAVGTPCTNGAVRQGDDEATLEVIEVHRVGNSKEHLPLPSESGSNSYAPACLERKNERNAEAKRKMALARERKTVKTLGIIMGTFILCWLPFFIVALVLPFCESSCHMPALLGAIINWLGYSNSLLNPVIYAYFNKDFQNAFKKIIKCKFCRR

[4] = molecular target: Serotonin 2 (5-HT2) receptor (Rattus norvegicus, UniProt P30994+P08909+P14842); assay: Binding affinity at rat 5-hydroxytryptamine 2 receptor by [3H]ketanserin displacement.; format: protein assay
[5] = molecular target: T3, Adrenergic receptor alpha-1 (Rattus norvegicus, UniProt P15823+P23944+P43140); assay: Binding affinity against rat Alpha-1 adrenergic receptor.; format: protein assay
T3 sequence (P15823 whole entry): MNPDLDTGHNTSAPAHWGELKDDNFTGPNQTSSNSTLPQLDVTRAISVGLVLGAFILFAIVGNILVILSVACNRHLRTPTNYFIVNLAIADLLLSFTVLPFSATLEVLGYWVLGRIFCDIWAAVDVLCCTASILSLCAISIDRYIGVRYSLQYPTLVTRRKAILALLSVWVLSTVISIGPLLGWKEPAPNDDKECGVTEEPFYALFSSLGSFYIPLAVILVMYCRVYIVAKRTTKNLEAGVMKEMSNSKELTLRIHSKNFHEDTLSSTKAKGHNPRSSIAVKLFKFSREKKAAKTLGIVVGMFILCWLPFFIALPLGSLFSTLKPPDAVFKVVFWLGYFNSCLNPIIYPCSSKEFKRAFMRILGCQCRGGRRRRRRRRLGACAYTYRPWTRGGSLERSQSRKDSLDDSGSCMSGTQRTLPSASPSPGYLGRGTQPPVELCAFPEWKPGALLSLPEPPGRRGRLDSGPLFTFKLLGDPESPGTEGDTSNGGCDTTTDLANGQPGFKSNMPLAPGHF
T3 sequence (P23944 whole entry): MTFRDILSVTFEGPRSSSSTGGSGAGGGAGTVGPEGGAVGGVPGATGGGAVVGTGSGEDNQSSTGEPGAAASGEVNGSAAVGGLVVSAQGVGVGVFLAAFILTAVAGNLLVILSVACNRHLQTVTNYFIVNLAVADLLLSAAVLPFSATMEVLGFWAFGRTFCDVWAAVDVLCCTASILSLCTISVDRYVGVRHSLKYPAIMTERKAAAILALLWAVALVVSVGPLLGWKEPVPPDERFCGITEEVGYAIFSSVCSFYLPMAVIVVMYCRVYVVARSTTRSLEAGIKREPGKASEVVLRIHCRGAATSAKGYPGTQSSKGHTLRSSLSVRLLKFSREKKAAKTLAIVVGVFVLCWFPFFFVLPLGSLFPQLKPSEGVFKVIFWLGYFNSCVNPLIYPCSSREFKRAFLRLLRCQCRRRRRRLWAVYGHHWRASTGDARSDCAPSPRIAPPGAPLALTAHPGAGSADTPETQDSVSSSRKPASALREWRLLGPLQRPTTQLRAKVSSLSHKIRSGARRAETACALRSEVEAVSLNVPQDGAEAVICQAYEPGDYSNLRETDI
T3 sequence (P43140 whole entry): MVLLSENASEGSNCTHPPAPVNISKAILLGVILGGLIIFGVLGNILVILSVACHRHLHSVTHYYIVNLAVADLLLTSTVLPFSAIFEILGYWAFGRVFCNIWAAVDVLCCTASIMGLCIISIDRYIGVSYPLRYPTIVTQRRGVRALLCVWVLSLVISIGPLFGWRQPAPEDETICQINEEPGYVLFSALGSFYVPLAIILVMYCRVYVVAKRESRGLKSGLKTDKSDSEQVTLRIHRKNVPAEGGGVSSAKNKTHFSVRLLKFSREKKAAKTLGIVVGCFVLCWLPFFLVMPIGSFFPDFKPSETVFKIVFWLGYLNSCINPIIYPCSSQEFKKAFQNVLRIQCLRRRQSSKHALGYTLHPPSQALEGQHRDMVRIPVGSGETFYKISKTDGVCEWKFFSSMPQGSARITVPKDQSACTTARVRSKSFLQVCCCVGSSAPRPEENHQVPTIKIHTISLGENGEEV

[6] = molecular target: D(1A) dopamine receptor (Rattus norvegicus, UniProt P18901); assay: Binding affinity at rat Dopamine receptor D1 by [3H]SCH-23390 displacement.
D(1A) dopamine receptor, sequence (P18901 whole entry): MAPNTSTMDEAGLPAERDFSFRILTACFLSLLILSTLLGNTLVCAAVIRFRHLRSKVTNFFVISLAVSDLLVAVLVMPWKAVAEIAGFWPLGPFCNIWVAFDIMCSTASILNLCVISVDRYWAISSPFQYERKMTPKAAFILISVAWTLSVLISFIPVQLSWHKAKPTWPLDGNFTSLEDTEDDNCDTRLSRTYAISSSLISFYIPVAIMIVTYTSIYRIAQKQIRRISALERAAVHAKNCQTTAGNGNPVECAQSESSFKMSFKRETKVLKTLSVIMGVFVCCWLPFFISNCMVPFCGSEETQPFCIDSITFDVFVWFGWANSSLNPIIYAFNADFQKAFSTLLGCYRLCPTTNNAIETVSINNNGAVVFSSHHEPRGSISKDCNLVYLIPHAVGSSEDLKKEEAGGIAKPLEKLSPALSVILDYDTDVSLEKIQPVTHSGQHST
How it was run: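 Rat striatal tissue suspended in 20 mM NaHepes without sucrose, at 250 volumes of the tissue weight. Labelled with [3H]SCH-23390 added as a 3 nM solution. Nonspecific binding set with unlabelled SCH-23390 added as a 30 μM solution. Incubated 20 min. Run in duplicate, with one to five concentration–response curves per compound.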

[7] = molecular target: D(2) dopamine receptor (Rattus norvegicus, UniProt P61169); assay: Binding affinity against rat Dopamine receptor D2.
D(2) dopamine receptor, sequence (P61169 whole entry): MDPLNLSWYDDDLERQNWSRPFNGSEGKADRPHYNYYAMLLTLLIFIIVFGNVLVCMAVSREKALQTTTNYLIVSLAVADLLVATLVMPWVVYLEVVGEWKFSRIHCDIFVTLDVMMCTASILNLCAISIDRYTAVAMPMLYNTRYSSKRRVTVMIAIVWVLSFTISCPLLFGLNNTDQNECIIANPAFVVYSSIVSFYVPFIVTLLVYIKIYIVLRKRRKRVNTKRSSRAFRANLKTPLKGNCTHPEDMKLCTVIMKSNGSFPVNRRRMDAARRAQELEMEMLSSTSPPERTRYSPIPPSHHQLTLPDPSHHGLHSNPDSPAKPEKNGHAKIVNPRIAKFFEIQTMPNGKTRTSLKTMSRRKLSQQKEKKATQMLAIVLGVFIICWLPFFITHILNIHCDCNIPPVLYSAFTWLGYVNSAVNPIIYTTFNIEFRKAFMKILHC

[8] = species: Rattus norvegicus; assay: The percent loss of escape responding was determined for the estimated effective dose 50 values for CAR block; format: functional
[9] = molecular target: 5-hydroxytryptamine receptor 1B (Rattus norvegicus, UniProt P28564); assay: Binding affinity at rat 5-hydroxytryptamine 1B receptor by [3H]5-HT displacement.
5-hydroxytryptamine receptor 1B, sequence (P28564 whole entry): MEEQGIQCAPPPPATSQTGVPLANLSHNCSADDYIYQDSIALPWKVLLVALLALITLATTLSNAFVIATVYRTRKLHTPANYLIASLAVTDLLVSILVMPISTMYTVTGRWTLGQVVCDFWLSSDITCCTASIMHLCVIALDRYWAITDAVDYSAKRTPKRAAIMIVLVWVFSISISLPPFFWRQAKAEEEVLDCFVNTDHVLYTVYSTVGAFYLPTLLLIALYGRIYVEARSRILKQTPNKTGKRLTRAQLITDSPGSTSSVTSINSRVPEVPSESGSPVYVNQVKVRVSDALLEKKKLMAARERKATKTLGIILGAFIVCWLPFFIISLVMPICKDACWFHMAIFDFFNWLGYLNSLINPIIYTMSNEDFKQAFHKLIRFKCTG

[10] = molecular target: T1, Serotonin 1 (5-HT1) receptor; assay: Binding affinity determined in radioreceptor binding assay by using [3H]5-HT radioligand against 5-hydroxytryptamine 1 receptor; format: protein assay

SMILES | ED50 [1] | Ki [2] | pKi [3] | Ki [4] | Ki [5] | pKi [6] | pKi [7] | Loss [8] | pKi [9] | Ki [10]
c1ccc(C2(N3CCCCC3)CCCCC2)cc1 [PHENCYCLIDINE] | 1 mg/kg |  |  |  |  |  |  |  |  | 
CN1[C@@H]2CC[C@H]1C[C@@H](OC(=O)C(CO)c1ccccc1)C2 (some centres undefined) [ATROPINE] | 3 mg/kg |  |  |  |  |  |  |  |  | 
c1ccc(N2CCNCC2)cc1 [PHENYLPIPERAZINE] | 2.7 mg/kg | 149 nM | 6.83 | 668 nM | 794 nM | < 6.00 | < 6.00 | 6% | 7.20 | 
O=C(CCCN1CCC(O)(c2ccc(Cl)cc2)CC1)c1ccc(F)cc1 [HALOPERIDOL] |  |  |  |  |  |  |  | 1.7% |  | 
O=[N+]([O-])c1cccc(N2CCNCC2)c1 | 5.6 mg/kg | 250 nM | ~6.49 | 419 nM | > 1000 nM | < 6.00 | < 6.00 | 4.3% | 7.47 | 
COC(=O)[C@H]1[C@@H](OC(=O)c2ccccc2)C[C@@H]2CC[C@H]1N2C [COCAINE] | 10 mg/kg |  |  |  |  |  |  |  |  | 
Fc1cccc(N2CCNCC2)c1 | 3.2 mg/kg | 86.5 nM | 6.94 | > 1000 nM | 670 nM | < 6.00 | < 6.00 |  | 7.51 | 
CCCN(CCC)C1CCc2cccc(O)c2C1 (centres undefined) [8-OH-DPAT] | 0.5 mg/kg |  |  |  |  |  |  |  |  | 
CNCCCN1c2ccccc2CCc2ccccc21 [DESIPRAMINE] | 20 mg/kg |  |  |  |  |  |  |  |  | 
N#Cc1ccccc1N1CCNCC1 | 5.7 mg/kg | 26.1 nM | 7.59 | > 1000 nM | 214 nM | < 6.00 | < 6.00 | 4.3% | 7.66 | 
CSc1ccc2c(c1)N(CCC1CCCCN1C)c1ccccc1S2 (centres undefined) [THIORIDAZINE] | 9.7 mg/kg |  |  |  |  |  |  | 7.3% |  | 
CN1CCN(CCCN2c3ccccc3Sc3ccc(C(F)(F)F)cc32)CC1 [TRIFLUOPERAZINE] | 0.52 mg/kg |  |  |  |  |  |  | 1.2% |  | 
CCCCc1ccccc1N1CCNCC1 | > 15 mg/kg |  | 7.72 | 204 nM | 31.8 nM | < 6.00 | 6.08 |  | 8.08 | 64.8 nM
CCCCOc1ccccc1N1CCNCC1 | 11.2 mg/kg | 19.3 nM | 7.95 | 277 nM | 139 nM | < 6.00 | 6.61 | 0.2% | 8.40 | 
COc1ccccc1N1CCNCC1 | 5.6 mg/kg | 29 nM | 8.02 | > 1000 nM | 510 nM | < 6.00 |  | 1.8% | 7.76 | 
Clc1cccc(N2CCNCC2)c1 [CHLOROPHENYLPIPERAZINE] | 2.4 mg/kg | 25 nM | 7.64 | 40 nM | 236 nM | < 6.00 | < 6.00 | 1.5% | 8.36 | 
CN1CCN(C2=Nc3cc(Cl)ccc3Nc3ccccc32)CC1 [CLOZAPINE] |  |  |  |  |  |  |  | 12.6% |  | 
Fc1ccccc1N1CCNCC1 | 5.1 mg/kg | 57.9 nM | 7.37 | > 1000 nM | 373 nM | < 6.00 | < 6.00 | 1.6% | 7.54 | 
CCCc1ccccc1N1CCNCC1 | > 15 mg/kg |  | 7.71 | 232 nM | 117 nM | < 6.00 | 6.42 |  | 7.80 | 34.9 nM
CC(C)Oc1ccccc1N1CCNCC1 | 4.8 mg/kg | 19 nM | 8.12 | 235 nM | 84 nM | < 6.00 | 7.19 | 0.4% | 8.16 | 
CN(C)CCCN1c2ccccc2Sc2ccc(Cl)cc21 [CHLORPROMAZINE] | 1.8 mg/kg |  |  |  |  |  |  | 0.2% |  | 
CN1C(=O)CN=C(c2ccccc2)c2cc(Cl)ccc21 [DIAZEPAM] | 10 mg/kg |  |  |  |  |  |  |  |  | 
CCN(CC)C(=O)[C@@H]1C=C2c3cccc4[nH]cc(c34)C[C@H]2N(C)C1 [LYSERGIDE] | 0.32 mg/kg |  |  |  |  |  |  |  |  | 
CCOc1ccccc1N1CCNCC1 | 3.4 mg/kg | 42.6 nM | 8.04 | 774 nM | 70 nM | < 6.00 | 6.84 | ~1% | 7.86 | 

Reference: ChEMBL document CHEMBL1124459, “Activity of aromatic substituted phenylpiperazines lacking affinity for dopamine binding sites in a preclinical test of antipsychotic efficacy” (J Med Chem, 1989)
